Source: PubChem (The Scripps Research Institute Molecular Screening Center)
Compounds with a hit are over-represented: about 3.9% of the library has one in this group of screens.
SF-1 act = activators of human SF-1, primary screen, cell-based, CHO-K1, Gal4-SF-1 LBD, luciferase luminescence; activation, % at 10 µM; Steroidogenic factor 1 (Homo sapiens), Q13285; CHO-K1 Gal4-SF-1 LBD luciferase reporter; % increase over DMSO SF-1-specific signal; hit rate 1.9% among 65,000;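 active means activation above the mean activation of all tested compounds plus 3 SD, cut at about 50% in these data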
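Material: Gal4–SF-1 LBD one-hybrid luciferase reporter in CHO-K1 cells | Amount: 4,000 cells per well | Compound dosing: 10 µM single point, 1% DMSO | Schedule: 20 h compound treatment, 37 °C | Measured by: SteadyLite luciferase luminescence | Evaluation: Percent activation versus DMSO | Control set: DMSO-treated SF-1-transfected cells as negative, DMSO-treated mock-transfected cells lacking SF-1 as background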
Jurkat tox 60K = cytotoxicity toward Jurkat T cells, primary screen, cytotoxicity control, cell-based, Jurkat E6.1, 60K MLSMR library; Jurkat E6.1 viability, ATP luminescence, 48 h; inhibition, % at 4 µM; hit rate 1.2% among 56,000; AID 463, 2006;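 active means inhibition above the mean inhibition of all tested compounds plus 3 SD, cut at about 28% in these data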
HEK293 NFkB inh = inhibitors of PMA/ionomycin-induced NF-kB reporter, primary screen, antigen receptor NF-kB inhibitor project, cell-based, HEK-293 luciferase reporter, luminescence; HEK-293 NF-kB luciferase reporter; hit rate 0.21% among 62,000; inhibition, % at 3 µM;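 active means inhibition above the mean of all tested compounds plus 3 SD, cut at about 40% in these data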;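 further: 0% = stimulated DMSO wells and 100% = 10 µM reference inhibitor 5653914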
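System – HEK-293 cells with stable firefly luciferase reporter driven by four HIV NF-kB elements · Doses – one dose, 3 µM · Schedule – 1 h compound pre-incubation, 16 h PMA/ionomycin at 37 °C · Technique – luminescence from luciferase substrate reagent · Measure – percent inhibition normalized per plate to DMSO and reference-inhibitor controls · Replicates – tested once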
RORa activator = activators of orphan receptor RORA, primary screen, cell-based, luminescence. Nuclear receptor ROR-alpha (Homo sapiens), P35398. CHO-K1 Gal4-RORA LBD luciferase reporter; percent increase over mock-subtracted basal signal. activation, % at 10 µM. hit rate 1.5% among 65,000. AID 560, 2006;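 active means activation above the mean of all tested compounds plus 3 SD, cut at about 49% in these data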;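 further: 0% = DMSO-treated RORA cells and 100% = added signal equal to DMSO minus mock-transfected cells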
Target sequence (P35398 whole entry, looked up, the tested form may be a part): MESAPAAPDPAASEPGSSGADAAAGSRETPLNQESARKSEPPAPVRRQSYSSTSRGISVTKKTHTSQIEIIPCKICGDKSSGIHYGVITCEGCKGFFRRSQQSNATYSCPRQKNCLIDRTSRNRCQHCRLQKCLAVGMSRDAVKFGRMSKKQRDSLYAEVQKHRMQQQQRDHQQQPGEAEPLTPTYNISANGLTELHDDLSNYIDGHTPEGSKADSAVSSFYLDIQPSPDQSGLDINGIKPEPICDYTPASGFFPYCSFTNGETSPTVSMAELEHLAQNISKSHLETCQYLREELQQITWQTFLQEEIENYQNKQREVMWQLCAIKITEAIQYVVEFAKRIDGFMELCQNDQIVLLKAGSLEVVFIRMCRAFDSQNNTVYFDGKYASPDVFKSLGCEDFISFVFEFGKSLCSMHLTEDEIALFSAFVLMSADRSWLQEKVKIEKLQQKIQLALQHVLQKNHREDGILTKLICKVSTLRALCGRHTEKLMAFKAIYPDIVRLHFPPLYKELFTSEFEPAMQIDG
Starred values were filed as active, the others as inactive; nt = not tested or not shown.

SMILES | SF-1 act | Jurkat tox 60K | HEK293 NFkB inh | RORa activator
O=C(NC1=NC2CCCCC2N1)c1ccccc1 (stereo unspecified) | 44 | 10 | -29 | 25
COc1ccc(-c2nnc(N)s2)cc1 | 7 | 3 | 4 | 50*
CC(=O)c1c(C(C)=O)c(C)n(NC(=O)c2ccncc2)c1C | -5 | nt | nt | -1
COc1ccc(F)cc1S(=O)(=O)Nc1ccc(C)cc1 | -10 | -4 | 11 | -2
Clc1ccc2nc(N3CCN(c4ccccc4)CC3)sc2c1 | 72* | -3 | -56 | 28
Cc1ccnc(NC(=O)c2c(O)c3ccccc3n(C)c2=O)c1 | 76* | 6 | -16 | 74*
CN(C)c1oc(-c2ccc(OCc3ccccc3)cc2)nc1C#N | 61* | -6 | 12 | 7
O=C(Nc1ccccc1)N1CC=C(c2ccc(F)cc2)CC1 | 38 | 7 | -1 | 66*
Cc1nc(N)sc1-c1csc(Nc2ccccc2)n1 | 90* | -5 | -8 | 50*
Cc1nn2cc(-c3ccc(N)cc3)nc2s1 | 88* | -8 | -26 | 22
CCC(=O)Nc1ccc(-c2nnc(SCC(=O)NCC3CCCO3)n2C)cc1 (stereo unspecified) | 1 | nt | nt | 9
CSc1ccc(-c2cc(=O)c3ccccc3o2)cc1 | 63* | -9 | -24 | 32
COC(=O)c1cccc(NC(=O)CSc2nnc(C)n2Cc2ccccc2)c1 | -7 | -6 | 1 | 0
COc1ccc2c(c1OC)C(=O)NC(C)=C(C(=O)OC(C)(C)C)C2O (stereo unspecified) | 1 | -2 | 11 | 3
COC(=O)C1C(=O)c2c([nH]c(C(=O)OC3CCCC3)c2C)CC1C (stereo unspecified) | 56* | nt | -38 | 49*
Cc1ccc2cccc(S(=O)(=O)Nc3ccc4c(c3)OCO4)c2n1 | -2 | 6 | 3 | -25
Oc1c(C(Nc2nc3ccccc3s2)c2ccco2)ccc2cccnc12 (stereo unspecified) | -33 | 62* | 71* | 4
COc1ccc(C2CC(c3c(O)cc(C)oc3=O)=NCCS2)c(OC)c1 (stereo unspecified) | -36 | 95* | 25 | 32
Cc1ccc(C(=O)Nc2ncc(Cc3ccc(F)cc3)s2)o1 | 119* | 0 | -29 | 16
CCOC(=O)C1=C(C)Nc2nc(SCC)[nH]c(=O)c2C1c1ccncc1 (stereo unspecified) | 8 | nt | 20 | 2
COC(=O)CC(=O)CSc1nc2c(cc1C#N)CCCCC2 | 78* | -2 | -9 | 40
CCOc1ccc(N(CC(=O)NC(C)CC)S(=O)(=O)c2c(C)noc2C)cc1 (stereo unspecified) | -4 | -6 | 9 | 2
Cc1cc(C)n(-c2ccc(C(=O)Nc3ccc(S(=O)(=O)NCc4ccco4)cc3)cc2)n1 | -26 | 65* | 28 | -16
COc1ccc(Cl)cc1NC(=O)C1CCCO1 (stereo unspecified) | -21 | 11 | 2 | -9
CCOC(=O)C1CCN(C(=O)C2CCN(S(=O)(=O)c3cccc4cccnc34)CC2)CC1 | -6 | 0 | 7 | 8
SMILES | SF-1 act | Jurkat tox 60K | HEK293 NFkB inh | RORa activator
CC(=O)C1=C(C)NC(SCC(=O)c2ccccc2)=C(C#N)C1CC(C)C (stereo unspecified) | -7 | 6 | 1 | 27
CC1(C)CC(=O)c2sc(N3CCCCC3)nc2C1 | 13 | 0 | 2 | 36
CC(=O)NC1Sc2ccccc2N=C1c1ccccc1 (stereo unspecified) | 59* | -8 | -12 | 42
Cc1ccc(/C=N/c2sc3c(c2C#N)CCC3)s1 | -16 | nt | -59 | 22
CCCCN(CCCC)S(=O)(=O)c1ccc(C(=O)Nc2nnc(COC)o2)cc1 | -41 | 18 | 17 | 5
O=C(CSc1ccccn1)c1ccc2c(c1)OCO2 | 61* | -2 | -24 | 9
Cc1cc(O)ccc1Nc1nc(-c2sc(N)nc2C)cs1 | 18 | -4 | 12 | 7
CCCNc1nc2c(c(=O)n(C)c(=O)n2C)n1CCc1ccccc1 | 4 | 24 | 6 | -17
O=C(Nc1nc2c(s1)CCCC2)c1ccc2ncsc2c1 | 38 | -8 | -54 | 50*
O=C(c1cccc(COc2ccc(Cl)cc2Cl)c1)N1CCN(c2ccccn2)CC1 | 76* | -2 | -47 | 29
Nc1c(Br)cc2oc(-c3ccccc3)nc2c1Br | 76* | nt | nt | 52*
CCOC(=O)Cn1c(C)nc2c(C(=O)OCC)sc(C)c2c1=O | 12 | 0 | 11 | -11
N#Cc1nc(-c2cccs2)oc1NCc1ccc2c(c1)OCO2 | -4 | nt | nt | -18
COc1ccc(Cc2nnc(NC(=O)C3CCCO3)s2)cc1 (stereo unspecified) | -2 | -7 | -11 | 3
CC1CCN(S(=O)(=O)c2ccc(S(=O)(=O)NCC3COCCO3)cc2)CC1 (stereo unspecified) | -12 | 2 | 17 | -13
COc1ccc(-c2noc(CCCC(=O)O)n2)cc1 | -57 | 12 | 52* | -68
O=C(Nc1ncc(Cc2ccccc2)s1)C1CCCO1 (stereo unspecified) | 37 | -9 | -30 | 55*
O=C(NCCO)c1cc2ccccc2c(=O)s1 | -8 | -6 | 3 | -4
CCOC(=O)N1CCN(S(=O)(=O)c2cc(OCC(N)=O)c(C)cc2Cl)CC1 | 13 | 0 | 6 | -5
Cc1noc(C)c1COC(=O)c1cccc(S(=O)(=O)N2CCCCCC2)c1 | -32 | 40* | 25 | -25
N#CC1(c2nc3ccccc3[nH]2)CC1c1ccc2c(c1)OCO2 (stereo unspecified) | 9 | 12 | 14 | 19
Cc1ncsc1C(=O)Nc1nc2c(s1)CCCC2 | 66* | 6 | -26 | 57*
O=C(Nc1ccc(N2CCOCC2)cc1)c1cnsn1 | -69 | 0 | 42* | -69
CCOC(=O)c1c(C)nc(-c2ccccc2)nc1NC(C)=O | 26 | -9 | -7 | 25
CC(=O)N1CCN(c2ccc(NC(=O)c3ccc4c(c3)OCCO4)cc2)CC1 | 23 | -4 | 20 | 6
COc1ccccc1C1C=C(c2ccccc2)Nc2nnnn21 (stereo unspecified) | 17 | 80* | -4 | 15
CCCC(=O)NC(c1ccco1)c1cc(Cl)c2cccnc2c1O (stereo unspecified) | -34 | 29 | 15 | 2
Cc1c(C(=O)OCC2CCCO2)[nH]c2c1C(=O)CC(c1ccco1)C2 (stereo unspecified) | 4 | 78* | 23 | 56*
